Experimental data from different studies.
GRM3: Metabotropic glutamate receptor 3 (GRM3, Homo sapiens, UniProt Q14832)
NPSR1: Neuropeptide S receptor (NPSR1, Homo sapiens, UniProt Q6W5P4)
PTPN12: Tyrosine-protein phosphatase non-receptor type 12 (PTPN12, Homo sapiens, UniProt Q05209)
TPR: Trypanothione reductase (TPR, Trypanosoma cruzi, UniProt P28593)
MKNK2: MAP kinase-interacting serine/threonine-protein kinase 2 (MKNK2, Homo sapiens, UniProt Q9HBH9)
SLC6A2: Sodium-dependent noradrenaline transporter (SLC6A2, Homo sapiens, UniProt P23975)
Fructose-1,6-bisphosphatase 1: Fructose-1,6-bisphosphatase 1 (Mus musculus, UniProt Q9QXD6)
Aldo-keto reductase family 1 member A1: Aldo-keto reductase family 1 member A1 (Rattus norvegicus, UniProt P51635)

SMILES | target | read-out | action | method | pH | setting | IC50 [µM]
COc1ccc(-c2cc(C(N)=O)ncc2OCc2ccnc(C)c2)c(F)c1 | GRM3 | ion flux | antagonist | – | – | – | > 10
COc1cccc(C2c3c(ncn(-c4ccc(F)cc4)c3=N)Oc3ccc4ccccc4c32)c1 (stereo not drawn) | NPSR1 | calcium signal | antagonist | – | – | – | 3.48
O=C1c2ccccc2C(=O)c2c(O)c(O)cc(O)c21 | PTPN12 | enzyme activity | inhibitor | – | – | – | 5
c1ccc(CCCN2CCNCC2)cc1 | TPR | enzyme activity | inhibitor | absorbance | – | – | 34.5
N=c1c2c(ncn1-c1ccccc1)Oc1ccc3ccccc3c1C2c1ccc2c(c1)CCO2 (stereo not drawn) | NPSR1 | cAMP | antagonist | TR-FRET | – | – | 3.07
N=c1n(CCN2CCCCC2)c2ccccc2n1CC(O)COc1ccccc1 (stereo not drawn) | TPR | enzyme activity | inhibitor | – | – | – | ≤ 10
COc1ccc(C2c3c(ncn(CCCc4ccccc4)c3=N)Oc3ccc4ccccc4c32)cc1OC (stereo not drawn) | NPSR1 | calcium signal | antagonist | – | – | – | > 30
O=c1[nH]c(=S)n(Cc2ccc(Cl)cc2CNCC(F)(F)F)c2cc[nH]c12 | Myeloperoxidase (MPO, Homo sapiens, UniProt P05164) | enzyme activity | inhibitor | – | – | – | 0.035
COc1ccc(-c2cc(C(N)=O)ncc2OCc2noc(C)n2)c(F)c1 | GRM3 | ion flux | antagonist | – | – | – | > 10
CCN(CC)C(=S)SSC(=S)N(CC)CC | PTPN12 | enzyme activity | inhibitor | fluorescence | – | – | > 500
COc1ccc(-n2cnc3c(c2=N)C(c2cccc(OC)c2)c2c(ccc4ccccc24)O3)cc1 (stereo not drawn) | NPSR1 | calcium signal | antagonist | – | – | – | 4.38
CN1CCN(c2ccc(Nc3ncc4cc(C#N)c(=O)n(C5CCCC5)c4n3)cc2)CC1 | MKNK2 | enzyme activity | inhibitor | – | – | – | 4.41
Fc1ccc(C(c2ccc(F)cc2)c2nnnn2CCCCN2CCC(Cc3ccc(Cl)c(Cl)c3)CC2)cc1 | SLC6A2 | transporter uptake | inhibitor | – | – | – | 0.521
C=CC(=O)Nc1cc(Nc2nccc(Nc3cc(Cl)c(F)cc3C(C)(C)O)n2)c(OC)cc1N1CC[C@@H](N(C)C)C1 | MKNK2 | enzyme activity | inhibitor | – | – | with preincubation | 1.03
COc1ccc(-c2nsc(NC(=O)[C@@H]3C[C@H]3C)c2C)cc1 | GRM3 | calcium signal | antagonist | – | – | – | > 12.5
O=S1(=O)O[C@@H]2[C@H](O)[C@@H](O)[C@H](O)[C@@H](CO)[C@@H]2O1 | bglA (Thermotoga maritima, UniProt Q08638) | enzyme activity | inhibitor | – | pH 6.8 | with preincubation | > 100
C1CNCCN1 | TPR | enzyme activity | inhibitor | absorbance | – | – | > 100
CCN(CC)CCn1c(=N)n(CC(=O)c2ccc(C)cc2)c2ccccc21 | TPR | enzyme activity | inhibitor | – | – | – | ≤ 10
COc1ccc(-c2cc(C(N)=O)ncc2OCc2ccnc(F)c2)c(F)c1 | GRM3 | ion flux | antagonist | – | – | – | > 10
O=P(O)(O)OC[C@H]1O[C@@](CO)(OP(=O)(O)O)[C@@H](O)[C@@H]1O | Fructose-1,6-bisphosphatase 1 | enzyme activity | inhibitor | – | – | – | 1.69

SMILES | target | read-out | action | method | pH | setting | IC50 [µM]
O=C(O)C1=CC(=C(c2ccc(O)c(C(=O)O)c2)c2ccc(O)c(C(=O)O)c2)C=CC1=O | TPR | enzyme activity | inhibitor | absorbance | – | – | 0.176
Cc1cnc(-c2ccc(-c3ccc(NC(=O)Nc4c(F)cc(F)cc4F)cc3F)c3c2C(=O)NC3)[nH]1 | Serine/threonine-protein kinase/endoribonuclease IRE2 (ERN2, Homo sapiens, UniProt Q76MJ5) | enzyme activity | inhibitor | – | – | – | 0.0148
O=C(Oc1cc(O)cc2c1C[C@@H](OC(=O)c1cc(O)c(O)c(O)c1)[C@@H](c1cc(O)c(O)c(O)c1)O2)c1cc(O)c(O)c(O)c1 | PTPN12 | enzyme activity | inhibitor | – | – | – | 0.02
COc1ccc2nc(/N=C3/NC(=O)C(=Cc4ccc(O)c(OC)c4)S3)sc2c1 | Aldo-keto reductase family 1 member A1 | enzyme activity | inhibitor | absorbance | pH 7.2 | – | 0.61
Clc1ccc(C(c2ccccc2)c2nnnn2CCCN2CCC(CCCc3ccccc3)CC2)cc1 (stereo not drawn) | SLC6A2 | transporter uptake | inhibitor | – | – | – | 0.527
O=C(O)c1cc(O)c2c(c1)[C@H]([C@H]1c3cc(C(=O)O)cc(O)c3C(=O)c3c(O[C@@H]4O[C@H](CO)[C@@H](O)[C@H](O)[C@H]4O)cccc31)c1cccc(O[C@@H]3O[C@H](CO)[C@@H](O)[C@H](O)[C@H]3O)c1C2=O | PTPN12 | enzyme activity | inhibitor | fluorescence | – | – | 0.4
Fc1ccc(C(c2ccc(F)cc2)c2nnnn2CCCCN2CCC(c3ccccc3)CC2)cc1 | SLC6A2 | transporter uptake | inhibitor | – | – | – | 0.675
COc1cccc(C2c3c(ncn(-c4cccc(C)c4)c3=N)Oc3ccc4ccccc4c32)c1 (stereo not drawn) | NPSR1 | calcium signal | antagonist | – | – | – | 4.38
Cc1ccc(OCC(O)Cn2c(=N)n(CCN3CCCCC3)c3ccccc32)cc1 (stereo not drawn) | TPR | enzyme activity | inhibitor | – | – | – | ≤ 10
Nc1ncnc2c1C(c1ccccc1)c1c(ccc3ccccc13)O2 (stereo not drawn) | NPSR1 | cAMP | antagonist | TR-FRET | – | – | 7.72
COc1ccc(-c2cc(C(N)=O)ncc2OCc2cnc(OC)nc2)c(F)c1 | GRM3 | ion flux | antagonist | – | – | – | > 10
COc1ccc2c(Oc3ccc4c(C(=O)Nc5ccccc5N)cccc4c3)ccnc2c1 | Fibroblast growth factor receptor 1 (FGFR1, Homo sapiens, UniProt P11362) | enzyme activity | inhibitor | – | – | – | > 0.5
O=C1c2ccccc2-c2cccc3cccc1c23 | PTPN12 | enzyme activity | inhibitor | – | – | – | > 150
COc1ccc2nc(/N=C3/NC(=O)C(=Cc4ccccc4)S3)sc2c1 | Aldo-keto reductase family 1 member A1 | enzyme activity | inhibitor | absorbance | pH 7.2 | – | > 50
COc1cccc(C2c3c(ncn(-c4ccc(Br)cc4)c3=N)Oc3ccc4ccccc4c32)c1 (stereo not drawn) | NPSR1 | cAMP | antagonist | TR-FRET | – | – | 15.4
CCCc1ccccc1 | TPR | enzyme activity | inhibitor | absorbance | – | – | > 100
COc1ccc2nc(/N=C3/NC(=O)C(=Cc4cc(OC)c(O)c(OC)c4)S3)sc2c1 | Aldo-keto reductase family 1 member A1 | enzyme activity | inhibitor | absorbance | pH 7.2 | – | 42.1
COc1cccc(C2c3c(ncn(-c4ccccc4Cl)c3=N)Oc3ccc4ccccc4c32)c1 (stereo not drawn) | NPSR1 | calcium signal | antagonist | – | – | – | 5.51
CC(C)Cc1sc(N)nc1-c1ccc(P(=O)(O)O)o1 | Fructose-1,6-bisphosphatase 1 | enzyme activity | inhibitor | – | – | – | 0.3
